Among the data in PMC3273716 (European Journal of Medicinal Chemistry, 2011) are IC50 and Activity ranking values, retold here.

Where two headings read alike, the source gives them in different places.

For the assay, the system named is P. carinii. Briefly: ATP bioassay, anti-Pneumocystis activity. Type of assay: cell-based, Pneumocystis carinii. The note with it: for IC50: Pneumocystis carinii. The procedure, abridged: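 Rat-lung P. carinii (male CD rats, methylprednisolone-immunosuppressed), cryopreserved, thawed, held at 5 × 10^7 nuclei/ml in RPMI-1640 + 20% calf serum, 37 °C, 5% CO2. Screen at 100 µg/ml; titrated if ATP fell ≥50%. Luciferin-luciferase ATP at 6, 24, 48, 72 h. Triplicate wells, 3 assays, 2 batches. Ampicillin 10 µg/ml and pentamidine 1 µg/ml controls. IC50: linear regression, % ATP decrease vs log concentration.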

The mark [1] stands for this setting: 72 h, read-out: IC50 (µg/ml) ± SD for P. carinii.

As to `COc1cc(C(=N)N)cc(OC)c1OCCN(C)CCOc1c(OC)cc(C(=N)N)cc1OC.Cl.Cl` [compound 3, 1,5-Bis(4-amidino-2,6-dimethoxyphenoxy)-N-methyl-3-azapentane trihydrochloride], the IC50 was 45.2 ± 16.9 µg/mL under setting [1] and 10 to 49.9 µg/mL (read-out: Activity ranking).
Consider `Cl.Cl.N=C(N)c1ccc(OCCN(CCOc2ccc(C(=N)N)cc2)S(=O)(=O)c2ccccc2)cc1` [compound 11, N,N-Bis[2(4-amidinophenoxy)ethyl]benzenesulfonamide dihydrochloride], for which the IC50 is, setting by setting: under setting [1], 0.81 ± 0.12 µg/mL; (read-out: Activity ranking) 0.1 to 0.99 µg/mL. Moreover, the Activity ranking entry (ranking based on IC50 in µg/ml) is “marked”.
For `COc1cc(C(=N)N)cc(OC)c1OCCCCCOc1c(OC)cc(C(=N)N)cc1OC.Cl.Cl` [compound 9, 1,5-Bis(4-amidino-2,6-dimethoxyphenoxy)pentane dihydrochloride], the IC50 under setting [1] turned out to be 1.68 ± 0.37 µg/mL and the IC50 (read-out: Activity ranking) fell in the range of 1 to 9.99 µg/mL.
Regarding `COc1cc(C(=N)N)cc(OC)c1OCCOCCOc1c(OC)cc(C(=N)N)cc1OC.Cl.Cl` [compound 8, 1,5-Bis(4-amidino-2,6-dimethoxyphenoxy)-3-oxapentane dihydrochloride], the IC50 by setting is: under setting [1], 7.66 ± 1.67 µg/mL; (read-out: Activity ranking) 1 to 9.99 µg/mL.
Take `Cl.Cl.N=C(N)c1ccc(C(=O)NCCCCCCNC(=O)c2ccc(C(=N)N)cc2)cc1` [compound 20, N,N’-Hexane-1,6-diylbis(4-amidinobenzamide) dihydrochloride]: the IC50 by setting is: under setting [1], 4.9 ± 1.2 µg/mL; (read-out: Activity ranking) 1 to 9.99 µg/mL.
For `CN(CCOc1ccc(C(=N)N)cc1)CCOc1ccc(C(=N)N)cc1.Cl.Cl` [compound 1, 1,5-Bis(4-amidinophenoxy)-N-methyl-3-azapentane trihydrochloride], the IC50 runs as follows: under setting [1], 0.82 ± 0.44 µg/mL; (read-out: Activity ranking) 0.1 to 0.99 µg/mL.
The corresponding values for `Cl.Cl.N=C(N)c1ccc(OCCOCCOc2ccc(C(=N)N)cc2)cc1` [compound 6] are 0.96 ± 0.32 µg/mL and 0.1 to 0.99 µg/mL.
For the compound `Cl.Cl.N=C(N)c1ccc(C(=O)NCCCCNC(=O)c2ccc(C(=N)N)cc2)cc1` [compound 18, N,N’-Butane-1,4-diylbis(4-amidinobenzamide) dihydrochloride], the IC50 is, setting by setting: under setting [1], 1.85 ± 0.01 µg/mL; (read-out: Activity ranking) 1 to 9.99 µg/mL.
As to `Cl.Cl.N=C(N)c1ccc(NCCOCCNc2ccc(C(=N)N)cc2)cc1` [compound 5], the IC50 runs as follows: under setting [1], 0.47 ± 0.09 µg/mL; (read-out: Activity ranking) 0.1 to 0.99 µg/mL.
With `Cl.Cl.N=C(N)c1ccc(OCCSCCOc2ccc(C(=N)N)cc2)cc1` [compound 10, 1,5-Bis(4-amidinophenoxy)-3-thiapentane dihydrochloride], the IC50 by setting is: under setting [1], 0.52 ± 0.04 µg/mL; (read-out: Activity ranking) 0.1 to 0.99 µg/mL.
The corresponding values for `Cl.Cl.N=C(N)c1ccc(C(=O)NCCCNC(=O)c2ccc(C(=N)N)cc2)cc1` [compound 17, N,N’-Propane-1,3-diylbis(4-amidinobenzamide) dihydrochloride] are 1.53 ± 0.9 µg/mL and 1 to 9.99 µg/mL.
Consider `CN(CCCCCN(C)c1ccc(C(=N)N)cc1)c1ccc(C(=N)N)cc1.Cl.Cl` [compound 4], for which the IC50 by setting is: under setting [1], 1.02 ± 0.51 µg/mL; (read-out: Activity ranking) 1 to 9.99 µg/mL.
Turning to `COc1cc(C(=N)N)ccc1OCCOCCOc1ccc(C(=N)N)cc1OC.Cl.Cl` [compound 7, 1,5-Bis(4-amidino-2-methoxyphenoxy)-3-oxapentane dihydrochloride], the IC50 under setting [1] amounted to 2 ± 1.65 µg/mL and the IC50 (read-out: Activity ranking) lay in the range of 1 to 9.99 µg/mL.
Turning to `COc1cc(C(=N)N)cc(OC)c1OCCN(CCOc1c(OC)cc(C(=N)N)cc1OC)S(=O)(=O)c1ccccc1.Cl.Cl` [compound 13, N,N-Bis[2(4-amidino-2,6-dimethoxyphenoxy)ethyl]-benzenesulfonamide], the IC50 is, setting by setting: under setting [1], 3.13 ± 0.99 µg/mL; (read-out: Activity ranking) 1 to 9.99 µg/mL.
Taken in the same sequence, the figures for `COc1cc(C(=N)N)ccc1OCCN(CCOc1ccc(C(=N)N)cc1OC)S(=O)(=O)c1ccc(NC(C)=O)cc1.Cl.Cl` [compound 15, N,N-Bis[2(4-amidino-2-methoxyphenoxy)ethyl]-4-acetamidobenzenesulfonamide] were 2.59 ± 0.83 µg/mL and 1 to 9.99 µg/mL.
On to `Cl.Cl.N=C(N)c1ccc(C(=O)NCCCCCNC(=O)c2ccc(C(=N)N)cc2)cc1` [compound 19, N,N’-Pentane-1,5-diylbis(4-amidinobenzamide) dihydrochloride], for which the IC50 by setting is: under setting [1], 7.4 ± 0.22 µg/mL; (read-out: Activity ranking) 1 to 9.99 µg/mL.
Taken in the same sequence, the figures for `COc1cc(C(=N)N)ccc1OCCN(CCOc1ccc(C(=N)N)cc1OC)S(=O)(=O)c1ccccc1.Cl.Cl` [compound 12, N,N-Bis[2(4-amidino-2-methoxyphenoxy)ethyl]benzenesulfonamide dihydrochloride] were 1.8 ± 0.76 µg/mL and 1 to 9.99 µg/mL.
With `COc1cc(C(=N)N)cc(OC)c1OCCN(CCOc1c(OC)cc(C(=N)N)cc1OC)S(=O)(=O)c1ccc(N)cc1.Cl.Cl` [compound 16], the IC50 is, setting by setting: under setting [1], 3.24 ± 0.88 µg/mL; (read-out: Activity ranking) 1 to 9.99 µg/mL.
For the compound `N=C(N)c1ccc(OCCCCCOc2ccc(C(=N)N)cc2)cc1` [pentamidine, reference compound], the IC50 by setting is: (72 h) 500 nM; under setting [1], 0.3 µg/mL.
With `COc1cc(C(=N)N)ccc1OCCN(C)CCOc1ccc(C(=N)N)cc1OC.Cl.Cl` [compound 2, 1,5-Bis(4-amidino-2-methoxyphenoxy)-N-methyl-3-azapentane], the IC50 was 2.1 ± 1.24 µg/mL under setting [1] and 1 to 9.99 µg/mL (read-out: Activity ranking).
